Values after ≈ are worked out from the molar mass of the structure shown. Active and inactive are the calls of the source. The rule behind the calls is not given here.
Key:
[1] = system: Mucor mucedo; experiment: Antifungal activity against Mucor mucedo ATCC 7941 assessed as growth inhibition at pH 7 incubated for 20 hrs in presence of 10% beef serum; format: functional; details: for MIC: ATCC 7941, 20 h, read-out: MIC100
Procedure, shortened: (§1)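 Agar dilution in Sabouraud dextrose agar at pH 5.6 or 7.0, with or without 10% beef serum. C. albicans and M. mucedo were incubated 20 h at 37°; A. niger and T. mentagrophytes 5 days at 28°. The value is the minimal µg/ml giving 100% inhibition. Steps were 1 µg/ml up to 10, 2 up to 20, then 10 up to 100 µg/ml maximum.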

[2] = system: Aspergillus niger; experiment: Antifungal activity against Aspergillus niger ATCC 1004 assessed as growth inhibition at pH 5.6 incubated for 5 days in absence of 10% beef serum; format: functional; details: for MIC: ATCC 1004, 120 h, read-out: MIC100; procedure, shortened: as §1
[3] = system: Aspergillus niger; experiment: Antifungal activity against Aspergillus niger ATCC 1004 assessed as growth inhibition at pH 5.6 incubated for 5 days in presence of 10% beef serum; format: functional; details: for MIC: ATCC 1004, 120 h, read-out: MIC100; procedure, shortened: as §1
[4] = system: Candida albicans; experiment: Antifungal activity against Candida albicans ATCC 10231 assessed as growth inhibition at pH 5.6 incubated for 20 hrs in absence of 10% beef serum; format: functional; details: for MIC: ATCC 10231, 20 h, read-out: MIC100; procedure, shortened: as §1
[5] = system: Candida albicans; experiment: Antifungal activity against Candida albicans ATCC 10231 assessed as growth inhibition at pH 5.6 incubated for 20 hrs in presence of 10% beef serum; format: functional; details: for MIC: ATCC 10231, 20 h, read-out: MIC100; procedure, shortened: as §1
[6] = system: Mucor mucedo; experiment: Antifungal activity against Mucor mucedo ATCC 7941 assessed as growth inhibition at pH 5.6 incubated for 20 hrs in absence of 10% beef serum; format: functional; details: for MIC: ATCC 7941, 20 h, read-out: MIC100; procedure, shortened: as §1
[7] = system: Aspergillus niger; experiment: Antifungal activity against Aspergillus niger ATCC 1004 assessed as growth inhibition at pH 7 incubated for 5 days in presence of 10% beef serum; format: functional; details: for MIC: ATCC 1004, 120 h, read-out: MIC100; procedure, shortened: as §1
[8] = system: Trichophyton mentagrophytes; experiment: Antifungal activity against Trichophyton mentagrophytes ATCC 9129 assessed as growth inhibition at pH 5.6 incubated for 5 days in presence of 10% beef serum; format: functional; details: for MIC: ATCC 9129, 120 h, read-out: MIC100; procedure, shortened: as §1
[9] = system: Mucor mucedo; experiment: Antifungal activity against Mucor mucedo ATCC 7941 assessed as growth inhibition at pH 5.6 incubated for 20 hrs in presence of 10% beef serum; format: functional; details: for MIC: ATCC 7941, 20 h, read-out: MIC100; procedure, shortened: as §1
[10] = system: Trichophyton mentagrophytes; experiment: Antifungal activity against Trichophyton mentagrophytes ATCC 9129 assessed as growth inhibition at pH 5.6 incubated for 5 days in absence of 10% beef serum; format: functional; details: for MIC: ATCC 9129, 120 h, read-out: MIC100; procedure, shortened: as §1
[11] = system: Candida albicans; experiment: Antifungal activity against Candida albicans ATCC 10231 assessed as growth inhibition at pH 7 incubated for 20 hrs in presence of 10% beef serum; format: functional; details: for MIC: ATCC 10231, 20 h, read-out: MIC100; procedure, shortened: as §1
[12] = system: Trichophyton mentagrophytes; experiment: Antifungal activity against Trichophyton mentagrophytes ATCC 9129 assessed as growth inhibition at pH 7 incubated for 5 days in absence of 10% beef serum; format: functional; details: for MIC: ATCC 9129, 120 h, read-out: MIC100; procedure, shortened: as §1
[13] = system: Candida albicans; experiment: Antifungal activity against Candida albicans ATCC 10231 assessed as growth inhibition at pH 7 incubated for 20 hrs in absence of 10% beef serum; format: functional; details: for MIC: ATCC 10231, 20 h, read-out: MIC100; procedure, shortened: as §1
[14] = system: Mucor mucedo; experiment: Antifungal activity against Mucor mucedo ATCC 7941 assessed as growth inhibition at pH 7 incubated for 20 hrs in absence of 10% beef serum; format: functional; details: for MIC: ATCC 7941, 20 h, read-out: MIC100; procedure, shortened: as §1
[15] = system: Trichophyton mentagrophytes; experiment: Antifungal activity against Trichophyton mentagrophytes ATCC 9129 assessed as growth inhibition at pH 7 incubated for 5 days in presence of 10% beef serum; format: functional; details: for MIC: ATCC 9129, 120 h, read-out: MIC100; procedure, shortened: as §1
[16] = system: Aspergillus niger; experiment: Antifungal activity against Aspergillus niger ATCC 1004 assessed as growth inhibition at pH 7 incubated for 5 days in absence of 10% beef serum; format: functional; details: for MIC: ATCC 1004, 120 h, read-out: MIC100; procedure, shortened: as §1
[17] = system: Mucor mucedo; experiment: Antifungal activity against Mucor mucedo ATCC 7941 incubated for 20 hrs; format: functional, organism-based
[18] = system: Candida albicans; experiment: Antifungal activity against Candida albicans ATCC 10231 incubated for 20 hrs; format: functional, organism-based
[19] = system: Trichophyton mentagrophytes; experiment: Antifungal activity against Trichophyton mentagrophytes ATCC 9129 incubated for 5 days; format: functional, organism-based
[20] = system: Aspergillus niger; experiment: Antifungal activity against Aspergillus niger ATCC 1004 incubated for 5 days; format: functional, organism-based

| SMILES | MIC [1] [µg/mL] | MIC100 [3] | MIC [4] [µg/mL] | MIC [5] [µg/mL] | MIC [6] [µg/mL] | MIC100 [7] | MIC [8] [µg/mL] | MIC [9] [µg/mL] | MIC [10] [µg/mL] | MIC [11] [µg/mL] | MIC [12] [µg/mL] | MIC [13] [µg/mL] | MIC [14] [µg/mL] | MIC [15] [µg/mL] | MIC [2] [µg/mL] | MIC [3] [µg/mL] | MIC [7] [µg/mL] | MIC [16] [µg/mL] | also measured |
| --- | --- | --- | --- | --- | --- | --- | --- | --- | --- | --- | --- | --- | --- | --- | --- | --- | --- | --- | --- |
| CCCCCCOC(=O)/C=C/CBr | 50 | inactive | 20 (≈ 80.3 µM) | 70 | 14 (≈ 56.2 µM) | inactive | 14 | 40 | < 1 | 90 | 4 (≈ 16.1 µM) | 20 (≈ 80.3 µM) | 16 (≈ 64.2 µM) | 30 |  |  |  |  | MIC100 [2]: inactive; MIC100 [16]: inactive |
| CC1/C=C/C=C/C=C/C=C/C=C/C=C/C=C/C(OC2O[C@H](C)[C@@H](O)[C@H](N)[C@@H]2O)CC(O)C(C(=O)O)C(O)CC(=O)CC(O)CC(O)CC(O)CC(=O)CCCC(=O)CC(=O)OC1C(C)CC(C)C(O)CC(=O)c1ccc(N)cc1 (some centres not stated) | < 1 |  | < 1 | < 1 | < 1 |  | < 1 | < 1 | < 1 | 2 | 3 (≈ 2.7 µM) | < 1 | < 1 | 9 | 2 (≈ 1.8 µM) | 5 | 7 | 5 (≈ 4.51 µM) |  |
| CCCCOC(=O)/C=C/CBr | 7 |  | 16 (≈ 72.4 µM) | 30 | 4 (≈ 18.1 µM) |  | 4 | 4 | < 1 | 40 | 3 (≈ 13.6 µM) | 30 (≈ 136 µM) | 4 (≈ 18.1 µM) | 8 | 60 (≈ 271 µM) | 100 | 80 | 50 (≈ 226 µM) |  |
| C[C@@H]1[C@H](O)[C@@H](C)/C=C/C=C/C=C/C=C/C=C/C=C/C=C/[C@H](O[C@@H]2O[C@H](C)[C@@H](O)[C@H](N)[C@@H]2O)C[C@@H]2O[C@](O)(C[C@@H](O)C[C@@H](O)[C@H](O)CC[C@@H](O)C[C@@H](O)CC(=O)O[C@H]1C)C[C@H](O)[C@H]2C(=O)O [AMPHOTERICIN B] | < 1 |  | < 1 | < 1 | < 1 |  | < 1 | < 1 | < 1 | < 1 | < 1 | < 1 | < 1 | < 1 | < 1 | < 1 | < 1 | < 1 |  |
| COC(=O)/C=C/CF |  | inactive |  |  |  | inactive |  |  |  |  |  |  |  |  |  |  |  |  | MIC100 [1]: inactive; MIC100 [2]: inactive; MIC100 [4]: inactive; MIC100 [5]: inactive; MIC100 [6]: inactive; MIC100 [8]: inactive; MIC100 [9]: inactive; MIC100 [10]: inactive; MIC100 [11]: inactive; MIC100 [12]: inactive; MIC100 [13]: inactive; MIC100 [14]: inactive; MIC100 [15]: inactive; MIC100 [16]: inactive |
| CCCCCOC(=O)/C=C/CBr | 30 | inactive | 20 (≈ 85.1 µM) | 50 | 3 (≈ 12.8 µM) | inactive | 4 | 14 | < 1 | 50 | 2 (≈ 8.51 µM) | 30 (≈ 128 µM) | 14 (≈ 59.5 µM) | 10 | 70 (≈ 298 µM) |  |  | 70 (≈ 298 µM) |  |
| C/C=C/C(=O)OCCCCCC |  |  |  |  |  |  |  |  |  |  |  |  |  |  |  |  |  |  | Activity [17]: inactive; Activity [18]: inactive; Activity [19]: inactive; Activity [20]: inactive |
| CCCOC(=O)/C=C/CBr | 7 |  | 18 (≈ 86.9 µM) | 30 | 4 (≈ 19.3 µM) |  | 3 | 5 | < 1 | 40 | 3 (≈ 14.5 µM) | 30 (≈ 145 µM) | 4 (≈ 19.3 µM) | 7 | 80 (≈ 386 µM) | 90 | 80 | 60 (≈ 290 µM) |  |
| COC(=O)/C=C/CCl | 90 | inactive |  |  | 60 (≈ 446 µM) | inactive | 40 | 80 | 4 (≈ 29.7 µM) |  | 60 (≈ 446 µM) |  | 80 (≈ 595 µM) | 60 |  |  |  |  | MIC100 [2]: inactive; MIC100 [4]: inactive; MIC100 [5]: inactive; MIC100 [11]: inactive; MIC100 [13]: inactive; MIC100 [16]: inactive |
| CCOC(=O)/C=C/CI | 5 |  | 8 (≈ 33.3 µM) | 18 | < 1 |  | 2 | 4 | < 1 | 18 | 2 (≈ 8.33 µM) | 10 (≈ 41.7 µM) | 3 (≈ 12.5 µM) | 4 | 40 (≈ 167 µM) | 50 | 40 | 40 (≈ 167 µM) |  |
| C/C=C/C(=O)OCC |  |  |  |  |  |  |  |  |  |  |  |  |  |  |  |  |  |  | Activity [17]: inactive; Activity [18]: inactive; Activity [19]: inactive; Activity [20]: inactive |

— ChEMBL document CHEMBL3271984, “Antifungal activity of 4-substituted crotonic acid esters” (1976)
